High-throughput results deposited in PubChem BioAssay by Broad Institute.
DENV2 CPE rescue – inhibitors of DENV2 cytopathic effect, primary screen, cell-based, plate reader, single concentration; DENV2-infected cells, cytopathic effect rescue; CPE inhibition, % at 9.99 µM; 350,000 tested, 1.7% active; AID 651640, 2012; in the data active = CPE inhibition above about 20%, passing the limit was not always enough; tested in BHK-21 cells;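 note: 0% = median of neutral control wells and 100% = median of positive control wells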
Statin myotox sup – suppressors of statin myotoxicity in C2C12 myotubes, primary screen, cell-based, single point, plate reader; 330,000 tested, 0.78% active; C2C12 myotubes + simvastatin, ATP luminescence, 48 h; scaled: DMSO 0, geranylgeraniol control 100; rescue of ATP level, % at 7.49 µM; AID 602340, 2012;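 active = mean ATP rescue above about 67%, or every replicate alone reaching that limit, limit read from the data, passing the limit was not always enough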;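 note: myotubes were challenged with 10 µM simvastatin during compound exposure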
Xi reactivation – activators of inactive X chromosome reactivation, primary screen, imaging, XiGFP fibroblasts, GFP high-content imaging, set 2; XiGFP mouse fibroblasts, % GFP-positive cells imaging, 3 d; cells co-treated with 5-aza-dC sensitizer; scaled so ellipticine positive control = 100%; activation, % at 7.58 µM; 360,000 tested, 0.055% active;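 active = mean normalized replicate activation at least 10% and every replicate at or above 10%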;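 note: 0% = median of on-plate neutral control wells and 100% = ellipticine 6 µM median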
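System: XiGFP fibroblasts, SV40-immortalized. Medium: DMEM plus 5-aza-dC sensitizer. Doses: single point. Timing: 3 d treatment, 15 min room-temperature fixation. Control set: ellipticine 6 µM.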
Cneo AK release – Cryptococcus neoformans cell lysis inducers, primary screen, AK release luminescence, single concentration. C. neoformans lysis, adenylate kinase release luminescence, 4 h; normalised: neutral wells 0, clomiphene wells 100. lysis activity, % at 15 µM. 360,000 tested, 0.2% active. AID 651654, 2012;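 active = mean lysis activity across replicates of at least 80%, whatever share of replicates individually reach that level; inactive = mean lysis activity below 80%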
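Test system: log-phase Cryptococcus neoformans yeast cells; Quantity: yeast cell density of 5 × 10^6 cells/mL; Buffer or medium: YPD; Doses: single compound concentration per well; Timing: 4 h at 37 °C static, read 1 h later; Measured by: AK luminescence; Read-out basis: lysis from increased AK signal; Control set: Clomiphene as positive control.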
The depositor's hits bear a star; ! = not active in a repeat. A selection: hits, their analogues and other compounds. The true share with any hit is near 2.1%.

Results for CO[C@@H]1CN(C)C(=O)c2cc(NS(=O)(=O)c3ccccc3)ccc2OC[C@@H](C)N(Cc2nccs2)C[C@H]1C ?
DENV2 CPE rescue: -8.4; Statin myotox sup: -4.6; Xi reactivation: -0.4; Cneo AK release: -1.6

How did O=C(CC1CC1)N[C@@H]1CC[C@H](CCNS(=O)(=O)c2ccc(F)cc2)O[C@@H]1CO do in these assays?
DENV2 CPE rescue: -5.4; Statin myotox sup: -9.2; Xi reactivation: 0.3; Cneo AK release: 5.0

What do the screens show for `C[C@@H]1CCCCO[C@@H](CN(C)C(=O)CCC(F)(F)F)[C@@H](C)CN([C@@H](C)CO)C(=O)c2cc(NC(=O)c3ccccc3)ccc2O1`?
DENV2 CPE rescue: 156.7*; Xi reactivation: 0.1; Cneo AK release: -0.6

What do the screens show for `CO[C@@H]1CN(C)C(=O)c2ccc(NC(=O)C3CC3)cc2OC[C@H](C)N(C(=O)c2ccccc2)C[C@H]1C`?
DENV2 CPE rescue: 3.6; Statin myotox sup: -3.1; Xi reactivation: -0.5; Cneo AK release: -0.6

How did C[C@@H]1CN([C@@H](C)CO)C(=O)Cc2cc(NC(=O)Nc3cccc4ccccc34)ccc2O[C@H]1CN(C)Cc1ccc2c(c1)OCO2 do in these assays?
DENV2 CPE rescue: -3.7; Statin myotox sup: 75.2*; Xi reactivation: -1.3; Cneo AK release: 0.3

How did CC(C)C#Cc1ccc([C@@H]2[C@@H](CO)N3C(=O)CN(S(=O)(=O)c4ccccc4)C[C@@H]23)cc1 do in these assays?
DENV2 CPE rescue: -2.0; Xi reactivation: 0.0

How did COc1ccc(S(=O)(=O)Nc2ccc3c(c2)C(=O)N([C@H](C)CO)C[C@@H](C)[C@H](CN(C)C(=O)NC(C)C)O3)cc1 do in these assays?
Xi reactivation: -0.2

Results for COc1ccc(CN(C)C[C@H]2OCCCC[C@@H](C)Oc3ccc(NC(=O)NC(C)C)cc3C(=O)N([C@@H](C)CO)C[C@@H]2C)cc1 ?
DENV2 CPE rescue: -5.7; Statin myotox sup: -11.5; Xi reactivation: 0.0; Cneo AK release: 1.3

Results for C[C@@H]1CN([C@H](C)CO)C(=O)c2cc(NC(=O)CCC(F)(F)F)ccc2O[C@@H](C)CCCCO[C@@H]1CN(C)Cc1ccc(C(F)(F)F)cc1 ?
DENV2 CPE rescue: 9.8; Statin myotox sup: 125.2*; Xi reactivation: 0.1; Cneo AK release: 1.8

What do the screens show for `C/C=C/c1ccc(C2[C@@H]3CN(C(=O)Nc4ccc5c(c4)OCO5)C[C@H]2N3)cc1` (stereo partly specified)?
DENV2 CPE rescue: 27.2*!; Xi reactivation: 0.2

What do the screens show for `CCN1C(=O)[C@H]2[C@H]3CN=C(SCc4ccc(Cl)cc4)N3[C@@](Cc3ccccc3)(C(=O)OC)[C@H]2C1=O`?
DENV2 CPE rescue: 17.4; Statin myotox sup: -14.5; Xi reactivation: 0.4; Cneo AK release: 0.9

How did COc1ccc(-c2ccc3c(c2)[C@H]2[C@H](CCN2C(=O)CN2CCOCC2)[C@@H](CO)N3)cc1 do in these assays?
DENV2 CPE rescue: 100.1*; Statin myotox sup: 21.3; Xi reactivation: -0.1; Cneo AK release: 15.0

How did CCN(CC)C(=O)c1ccc(NS(=O)(=O)c2ccc(/C=C/C(=O)O)cc2)cc1 do in these assays?
DENV2 CPE rescue: 7.8; Xi reactivation: 0.1

Results for COc1cc(C(N)=O)ccc1OCc1ccccc1 ?
Statin myotox sup: 117.3*; Cneo AK release: 2.4

Results for CO[C@H]1CN(C)C(=O)c2cc(NS(=O)(=O)c3ccccc3)ccc2OC[C@@H](C)N(C(=O)NC(C)C)C[C@H]1C ?
DENV2 CPE rescue: 4.8; Statin myotox sup: -1.7; Xi reactivation: 0.5; Cneo AK release: -1.4

What do the screens show for `CCCN1[C@H](C(=O)N(C)C)[C@@H](CO)[C@@H]2Cn3c(ccc(/C=C/c4ccccc4)c3=O)[C@@H]21`?
DENV2 CPE rescue: 55.6*; Statin myotox sup: 9.8; Xi reactivation: 0.6; Cneo AK release: 40.8

What do the screens show for `COc1ccc(CN(C)C[C@@H]2Oc3ccc(NC(=O)CCN4CCOCC4)cc3C(=O)N([C@@H](C)CO)C[C@H]2C)cc1`?
DENV2 CPE rescue: 20.5*; Statin myotox sup: 44.0; Xi reactivation: 0.0; Cneo AK release: 43.8

How did CC(C)NC(=O)Nc1ccc2c(c1)C(=O)N([C@@H](C)CO)C[C@H](C)[C@H](CN(C)S(=O)(=O)c1cn(C)cn1)OCCCC[C@@H](C)O2 do in these assays?
DENV2 CPE rescue: -4.4; Xi reactivation: 0.3; Cneo AK release: 0.3

What do the screens show for `Cc1oc2c(C)c3oc(=O)c(CCC(=O)NCCCN4CCOCC4)c(C)c3cc2c1C`?
DENV2 CPE rescue: inconclusive; Statin myotox sup: -23.9; Cneo AK release: 6.2

What do the screens show for `CCOC(=O)C1=CN(Cc2cccc(Br)c2)S(=O)(=O)N(C)C1C` (stereo unspecified)?
DENV2 CPE rescue: 37.4*; Statin myotox sup: -1.1; Xi reactivation: 0.1; Cneo AK release: -1.1

What do the screens show for `CO[C@H]1CN(C)C(=O)c2cc(NC(=O)Nc3ccccc3F)ccc2OC[C@@H](C)NC[C@H]1C`?
DENV2 CPE rescue: -3.1; Statin myotox sup: -13.9; Xi reactivation: 0.1; Cneo AK release: 0.4

Results for CNCCCC1c2ccccc2C=Cc2ccccc21 ?
DENV2 CPE rescue: 25.8*; Statin myotox sup: -0.9; Xi reactivation: 0.1; Cneo AK release: 1.1

How did Cc1ccc(S(=O)(=O)Nc2ccc3c(c2)CC(=O)N([C@@H](C)CO)C[C@@H](C)[C@H](CN(C)Cc2ccc(Oc4ccccc4)cc2)O3)cc1 do in these assays?
DENV2 CPE rescue: -26.2; Statin myotox sup: 83.1*; Xi reactivation: -0.2; Cneo AK release: -2.6

What do the screens show for `Cc1ccc(CCNC(=O)C23CN(Cc4ccccc4)CC2C(c2ccc([N+](=O)[O-])cc2)=NO3)cc1` (stereo unspecified)?
DENV2 CPE rescue: -1.8; Statin myotox sup: 4.6; Xi reactivation: -0.3; Cneo AK release: 2.0

Results for COc1ccc(S(=O)(=O)N(C)C[C@@H]2Oc3c(NS(=O)(=O)c4ccc(F)cc4)cccc3C(=O)N([C@H](C)CO)C[C@@H]2C)cc1 ?
DENV2 CPE rescue: inconclusive; Statin myotox sup: -28.4; Xi reactivation: 0.1; Cneo AK release: 0.4

What do the screens show for `COCC(=O)N(C)C[C@@H]1Oc2ncc(C#Cc3ccc(OC)cc3)cc2C(=O)N([C@@H](C)CO)C[C@H]1C`?
DENV2 CPE rescue: 67.8*; Statin myotox sup: 17.5; Xi reactivation: -0.5; Cneo AK release: 1.3

Results for O=C(c1cccs1)N1CCN(C2CCN(Cc3ccccc3)CC2)CC1 ?
Statin myotox sup: 100.9*; Cneo AK release: -3.3

How did CC(=O)Nc1cccc(C(=O)OCC(=O)Nc2ccc(Cl)cn2)c1 do in these assays?
DENV2 CPE rescue: 55.8*; Statin myotox sup: -5.9; Xi reactivation: -0.3; Cneo AK release: -0.9

How did C=C1C(=O)C23C(O)C1CCC2C12COC3(O)C(O)C1C(C)(C)CCC2O (stereo unspecified) do in these assays?
DENV2 CPE rescue: -13.2; Statin myotox sup: 110.3*; Cneo AK release: -2.0

How did CCOc1ccc(C2=CC(=O)C[C@H](c3ccc(OC)cc3)C2)cc1 do in these assays?
DENV2 CPE rescue: 26.0*; Statin myotox sup: -41.7; Xi reactivation: 0.2; Cneo AK release: 0.7
